# Results: ChEMBL document CHEMBL4196054, “Facile synthesis of 1,2-dione-containing abietane analogues for the generation of human carboxylesterase inhibitors” (Eur J Med Chem, 2018)
# Tests used:
# [1] = target: Acetylcholinesterase (Homo sapiens) (UniProt P22303); test: Inhibition of human AChE using acetylthiocholine as substrate at 5 uM by spectrophotometric analysis
# Outline: (§1)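 Run like the carboxylesterase assay in 50mM Hepes pH7.4 with DMSO-dissolved inhibitor, reaction started by enzyme addition. Substrate is acetylthiocholine (AChE) or butyrylthiocholine (BChE). Inhibitor tested at a single 5µM concentration.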
# [2] = Inhibition of human intestinal carboxylesterase using o-nitrophenyl acetate as substrate
# Outline: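 Purified human intestinal CE (hiCE), chromatographically pure. Read in 96-well format with 3mM o-nitrophenyl acetate in 50mM Hepes, pH7.4. Inhibitors were added in DMSO and the reaction was started by adding enzyme. At least 8 inhibitor concentrations were run in triplicate against DMSO-only controls. Data were fitted to a multifactorial equation, the best model was chosen by Akaike's information criteria, and Ki was taken from the curve fits.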
# Liver carboxylesterase 1 = target: T1, Liver carboxylesterase 1 (Homo sapiens, UniProt P23141); test: Inhibition of human liver carboxylesterase 1 using o-nitrophenyl acetate as substrate
# T1 sequence (P23141 whole entry): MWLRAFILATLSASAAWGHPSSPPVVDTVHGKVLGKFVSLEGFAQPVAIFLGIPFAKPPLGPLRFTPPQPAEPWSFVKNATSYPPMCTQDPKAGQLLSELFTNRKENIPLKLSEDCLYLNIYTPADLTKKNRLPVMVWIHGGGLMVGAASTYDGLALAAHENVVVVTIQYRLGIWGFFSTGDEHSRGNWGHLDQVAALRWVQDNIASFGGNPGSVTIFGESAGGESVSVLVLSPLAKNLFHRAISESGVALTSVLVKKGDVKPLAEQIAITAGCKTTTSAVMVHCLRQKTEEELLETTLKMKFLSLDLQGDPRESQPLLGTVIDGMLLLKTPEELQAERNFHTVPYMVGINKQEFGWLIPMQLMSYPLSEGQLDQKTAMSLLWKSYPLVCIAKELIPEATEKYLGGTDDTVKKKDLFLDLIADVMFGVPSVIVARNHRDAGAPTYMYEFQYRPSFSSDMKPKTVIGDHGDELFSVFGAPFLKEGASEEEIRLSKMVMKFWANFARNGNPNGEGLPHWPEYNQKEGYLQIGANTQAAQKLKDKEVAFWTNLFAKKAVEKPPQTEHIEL
# Outline: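 Chromatographically pure human hCE1 in 50mM Hepes pH7.4 with 3mM o-nitrophenyl acetate. Inhibitor in DMSO, at least 8 concentrations, triplicates, compared against DMSO-only controls. Reaction started by enzyme addition. Data fitted to a multifactorial equation, the best inhibition model chosen by Akaike's information criterion, and Ki taken from the curve fits.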
# [3] = target: Cholinesterase (Homo sapiens) (UniProt P06276); test: Inhibition of human BChE using butyrylthiocholine as substrate at 5 uM by spectrophotometric analysis; outline: as §1
# Cholinesterase (Homo sapiens), sequence (P06276 whole entry): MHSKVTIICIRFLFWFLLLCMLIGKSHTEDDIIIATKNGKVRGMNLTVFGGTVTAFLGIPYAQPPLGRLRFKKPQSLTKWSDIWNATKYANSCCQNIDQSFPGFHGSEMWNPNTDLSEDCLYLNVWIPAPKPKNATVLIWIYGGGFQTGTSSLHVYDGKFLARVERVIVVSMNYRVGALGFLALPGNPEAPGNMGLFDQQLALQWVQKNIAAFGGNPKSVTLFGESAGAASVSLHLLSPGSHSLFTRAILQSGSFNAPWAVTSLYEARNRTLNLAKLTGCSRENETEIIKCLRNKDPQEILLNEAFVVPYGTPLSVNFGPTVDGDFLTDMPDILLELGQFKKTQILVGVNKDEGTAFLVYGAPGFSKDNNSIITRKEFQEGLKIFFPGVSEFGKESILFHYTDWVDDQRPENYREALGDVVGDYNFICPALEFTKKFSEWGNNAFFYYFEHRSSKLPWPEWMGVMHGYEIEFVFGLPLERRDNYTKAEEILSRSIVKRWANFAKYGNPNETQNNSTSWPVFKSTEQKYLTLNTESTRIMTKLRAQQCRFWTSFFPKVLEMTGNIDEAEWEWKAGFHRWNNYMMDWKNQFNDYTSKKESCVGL
# Homo sapiens [4] = organism: Homo sapiens; test: Selectivity index, ratio of Ki for human liver carboxylesterase 1 to Ki for human intestinal carboxylesterase
# [5] = target: T2, liver carboxylesterase 1 (CES1) (Homo sapiens, UniProt P23141); test: Potency index, ratio of miltirone Ki to compound Ki for inhibition of human liver carboxylesterase 1; details: read-out: Ratio Ki
# T2 sequence (P23141 whole entry): T1 sequence (P23141 whole entry)
# Homo sapiens [6] = organism: Homo sapiens; test: Potency index, ratio of miltirone Ki to compound Ki for inhibition of human intestinal carboxylesterase
# Acetylcholinesterase (Homo sapiens), sequence (P22303 whole entry): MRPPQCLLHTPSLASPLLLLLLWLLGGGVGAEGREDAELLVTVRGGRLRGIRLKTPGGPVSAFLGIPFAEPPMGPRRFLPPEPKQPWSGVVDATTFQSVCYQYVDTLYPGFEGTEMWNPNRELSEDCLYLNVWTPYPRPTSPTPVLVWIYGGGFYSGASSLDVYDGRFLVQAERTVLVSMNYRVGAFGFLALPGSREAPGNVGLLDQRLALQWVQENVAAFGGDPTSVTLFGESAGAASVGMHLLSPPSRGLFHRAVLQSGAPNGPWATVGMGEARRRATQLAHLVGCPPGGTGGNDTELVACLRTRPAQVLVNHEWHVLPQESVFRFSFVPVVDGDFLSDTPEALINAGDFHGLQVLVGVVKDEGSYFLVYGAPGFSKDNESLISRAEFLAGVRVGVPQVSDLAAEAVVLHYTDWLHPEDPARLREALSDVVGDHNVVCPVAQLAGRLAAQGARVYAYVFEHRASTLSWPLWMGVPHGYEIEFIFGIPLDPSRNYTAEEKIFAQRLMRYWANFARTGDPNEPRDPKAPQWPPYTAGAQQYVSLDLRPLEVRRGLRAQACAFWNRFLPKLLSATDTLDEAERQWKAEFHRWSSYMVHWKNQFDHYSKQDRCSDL
Compound,inhibition [1],Ki [2],Ki (Liver carboxylesterase 1),inhibition [3],Ratio Ki (Homo sapiens [4]),selectivity ratio [5],Ratio Ki (Homo sapiens [6])
O=C1C=Cc2ccc3ccccc3c2C1=O,16%,≥ 10 µM,0.942 µM,13%,< 0.06,–,–
O=C1C(=O)c2c(ccc3ccccc23)C=C1F,8%,0.0513 µM,0.0487 µM,3%,0.48,–,–
COC1=Cc2ccc3c(c2C(=O)C1=O)CC(C)(C)CC3,2%,0.159 µM,0.0425 µM,1%,0.3,–,–
CC1=CC(=O)C(=O)c2c1ccc1c2CCCC1,13%,≥ 10 µM,0.0251 µM,30%,–,–,–
CC1(C)CCc2ccc3c(c2C1)C(=O)C(=O)C=C3F,10%,0.386 µM,0.0144 µM,15%,0.04,175,–
CC1(C)CCc2ccc3c(c2C1)C(=O)C(=O)C=C3,2%,0.341 µM,0.0319 µM,13%,0.09,–,–
O=C1C(=O)c2c(ccc3c2CCCC3)C=C1F,16%,0.112 µM,0.0122 µM,62%,0.11,210,–
O=C1C=C(F)c2ccc3c(c2C1=O)CCCC3,4%,0.171 µM,0.0259 µM,33%,0.15,–,–
CC1=Cc2ccc3c(c2C(=O)C1=O)CCOC3,27%,≥ 10 µM,≥ 10 µM,0%,–,–,–
CC(C)C1=Cc2ccc3c(c2C(=O)C1=O)CC(C)(C)CC3,20%,0.0312 µM,1.87 µM,4%,60,–,–
O=C1C=Cc2ccc3c(c2C1=O)CCCC3,0%,2.18 µM,0.131 µM,54%,0.06,–,–
CC1(C)CCc2ccc3c(c2C1)C(=O)C(=O)C(F)=C3F,4%,0.0433 µM,0.102 µM,1%,2.3,–,–
CC(C)C1=Cc2ccc3c(c2C(=O)C1=O)CCCC3,16%,0.111 µM,1.05 µM,1%,–,–,–
CC(C)C1=Cc2ccc3c(c2C(=O)C1=O)CCCC3(C)C [MILTIRONE],22%,–,–,6%,–,–,–
CC1=Cc2ccc3c(c2C(=O)C1=O)CC(C)(C)CC3,0%,0.0879 µM,2.42 µM,1%,27.6,–,–
CC1=Cc2ccc3c(c2C(=O)C1=O)CCCC3,5%,0.423 µM,1.22 µM,4%,2.9,–,–
CC1(C)CCc2ccc3c(c2C1)C(=O)C(=O)C(F)=C3,3%,0.0146 µM,0.042 µM,23%,2.9,–,3
CC1=Cc2ccc3c(c2C(=O)C1=O)CCC(C)(C)C3,1%,0.182 µM,0.495 µM,2%,2.7,–,–
CC(C)C1=Cc2ccc3c(c2C(=O)C1=O)CCC(C)(C)C3,30%,0.0707 µM,4.2 µM,3%,59.5,–,–
